From ChEMBL document CHEMBL4382248, “Optimization of a 1,3,4-oxadiazole series for inhibition of Ca2+/calmodulin-stimulated activity of adenylyl cyclases 1 and 8 for the treatment of chronic pain” (Eur J Med Chem, 2019)
Calls of active or inactive are those of the source. No cut-off for these calls is given here.

Columns and labels:
[1] = (§1) Cytotoxicity against HEK293 cells expressing human AC1 at 30 uM preincubated for 30 mins followed by A23187 stimulation and measured after 1 hr by CellTiter-Glo luminescent cell viability assay relative to control; assay type: cell-based; settings: HEK293 cells expressing human AC1, read-out: Activity
Summary of the method: (§2)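 Cytotoxicity in HEK lines stably expressing AC1 or AC8: single 30 µM dose, 90 min incubation. Viability was read by luminescent ATP reporter as % of DMSO-treated (100%) and Triton-X-treated (0%) controls.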

Mus musculus [2] = assay: Analgesic activity in C57BL/6 mouse model of CFA-induced inflammatory pain model assessed as reduction in mechanical sensitivity in ipsilateral paw at 5 mg/kg, ip measured after 1 day post dose by von Frey filament test based modified up-and-down technique; assay type: functional, organism-based
Mus musculus [3] = assay: Effect on mechanical sensitivity in contralateral pa in C57BL/6 mouse model of CFA-induced inflammatory pain model at 5 mg/kg, ip measured after 30 mins post dose by von Frey filament test based modified up-and-down technique; assay type: ADME, organism-based; settings: in vivo, 0.5 h
Summary of the method: (§3)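 Male C57BL/6 mice (n=7) received CFA in the ipsilateral hind paw. On day 2, after baseline hypersensitivity was measured, they were given vehicle or 5 mg/kg i.p. Mechanical sensitivity of ipsilateral and contralateral paws was recorded 30 min after injection. Analysis used two-way repeated-measures ANOVA with Bonferroni test.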

Homo sapiens = species on record: Homo sapiens; assay: Selectivity ratio of IC50 for human AC8 expressed in HEK293 cells to IC50 for human AC1 expressed in HEK293 cells; assay type: cell-based
Mus musculus [4] = assay: Analgesic activity in C57BL/6 mouse model of CFA-induced inflammatory pain model assessed as reduction in mechanical sensitivity in ipsilateral paw at 5 mg/kg, ip measured after 30 mins post dose by von Frey filament test based modified up-and-down technique; assay type: functional, organism-based; summary of the method: as §3
Adenylate cyclase type 1 [5] = target: T1, Adenylate cyclase type 1 (Homo sapiens, UniProt Q08828); assay: Inhibition of AC1 (unknown origin) expressed in HEK cells assessed as decrease in A23187-stimulated cAMP accumulation preincubated for 30 mins followed by A23187 stimulation and measured after 1 hr; assay type: cell-based
Summary of the method: (§4)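 HEK cells stably expressing AC1 or AC8; Ca2+/calmodulin-stimulated cAMP accumulation measured. Dose-response curves began at 30 µM. […] Values are the mean and SEM of three independent experiments.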
Target sequence in this assay (Q08828 whole entry): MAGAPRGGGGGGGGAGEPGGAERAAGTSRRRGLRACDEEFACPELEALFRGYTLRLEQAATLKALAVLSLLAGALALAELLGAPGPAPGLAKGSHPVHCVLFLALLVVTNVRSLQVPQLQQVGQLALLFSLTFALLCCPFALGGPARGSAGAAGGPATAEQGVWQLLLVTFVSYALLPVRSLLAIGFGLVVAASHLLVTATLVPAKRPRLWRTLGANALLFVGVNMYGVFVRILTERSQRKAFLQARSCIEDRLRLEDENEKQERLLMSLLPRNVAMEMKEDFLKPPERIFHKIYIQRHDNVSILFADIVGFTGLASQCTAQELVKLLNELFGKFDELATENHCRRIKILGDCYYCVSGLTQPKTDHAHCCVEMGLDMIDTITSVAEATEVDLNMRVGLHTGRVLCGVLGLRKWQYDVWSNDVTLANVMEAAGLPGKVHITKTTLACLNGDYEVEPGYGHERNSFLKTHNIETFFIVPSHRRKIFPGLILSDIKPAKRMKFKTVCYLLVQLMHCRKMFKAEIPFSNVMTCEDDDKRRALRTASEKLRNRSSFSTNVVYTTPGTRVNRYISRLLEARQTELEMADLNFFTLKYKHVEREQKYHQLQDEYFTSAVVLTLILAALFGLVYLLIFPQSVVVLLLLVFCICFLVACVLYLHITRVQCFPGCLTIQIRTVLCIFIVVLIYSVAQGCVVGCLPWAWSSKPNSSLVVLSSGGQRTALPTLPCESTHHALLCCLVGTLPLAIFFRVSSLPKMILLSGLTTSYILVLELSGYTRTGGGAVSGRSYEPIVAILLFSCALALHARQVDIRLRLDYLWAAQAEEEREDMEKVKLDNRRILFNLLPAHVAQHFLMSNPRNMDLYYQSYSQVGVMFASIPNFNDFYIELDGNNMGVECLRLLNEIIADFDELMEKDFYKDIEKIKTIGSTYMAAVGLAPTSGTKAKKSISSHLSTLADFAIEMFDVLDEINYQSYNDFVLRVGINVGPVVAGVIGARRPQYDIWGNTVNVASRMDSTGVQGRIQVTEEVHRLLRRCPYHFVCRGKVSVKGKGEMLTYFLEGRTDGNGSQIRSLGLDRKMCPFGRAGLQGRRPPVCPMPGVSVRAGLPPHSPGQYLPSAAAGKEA

HEK293 = assay: as §1; assay type: cell-based; settings: hek293, 1 h, 30 µM; summary of the method: as §2
Adenylate cyclase type 1 [6] = target: T1, Adenylate cyclase type 1; assay: Inhibition of human AC1 expressed in HEK293 cells assessed as decrease in A23187-stimulated cAMP accumulation preincubated for 30 mins followed by A23187 stimulation and measured after 1 hr by fluorescence assay; assay type: cell-based; summary of the method: as §4
Target sequence in this assay (Q08828 whole entry): as above

Adenylate cyclase type 8 = Adenylate cyclase type 8 (Homo sapiens, UniProt P40145); assay: Inhibition of human AC8 expressed in HEK293 cells assessed as decrease in A23187-stimulated cAMP accumulation at 30 uM preincubated for 30 mins followed by A23187 stimulation and measured after 1 hr by fluorescence assay relative to control; assay type: cell-based; summary of the method: as §4
Sequence of Adenylate cyclase type 8 (P40145 whole entry): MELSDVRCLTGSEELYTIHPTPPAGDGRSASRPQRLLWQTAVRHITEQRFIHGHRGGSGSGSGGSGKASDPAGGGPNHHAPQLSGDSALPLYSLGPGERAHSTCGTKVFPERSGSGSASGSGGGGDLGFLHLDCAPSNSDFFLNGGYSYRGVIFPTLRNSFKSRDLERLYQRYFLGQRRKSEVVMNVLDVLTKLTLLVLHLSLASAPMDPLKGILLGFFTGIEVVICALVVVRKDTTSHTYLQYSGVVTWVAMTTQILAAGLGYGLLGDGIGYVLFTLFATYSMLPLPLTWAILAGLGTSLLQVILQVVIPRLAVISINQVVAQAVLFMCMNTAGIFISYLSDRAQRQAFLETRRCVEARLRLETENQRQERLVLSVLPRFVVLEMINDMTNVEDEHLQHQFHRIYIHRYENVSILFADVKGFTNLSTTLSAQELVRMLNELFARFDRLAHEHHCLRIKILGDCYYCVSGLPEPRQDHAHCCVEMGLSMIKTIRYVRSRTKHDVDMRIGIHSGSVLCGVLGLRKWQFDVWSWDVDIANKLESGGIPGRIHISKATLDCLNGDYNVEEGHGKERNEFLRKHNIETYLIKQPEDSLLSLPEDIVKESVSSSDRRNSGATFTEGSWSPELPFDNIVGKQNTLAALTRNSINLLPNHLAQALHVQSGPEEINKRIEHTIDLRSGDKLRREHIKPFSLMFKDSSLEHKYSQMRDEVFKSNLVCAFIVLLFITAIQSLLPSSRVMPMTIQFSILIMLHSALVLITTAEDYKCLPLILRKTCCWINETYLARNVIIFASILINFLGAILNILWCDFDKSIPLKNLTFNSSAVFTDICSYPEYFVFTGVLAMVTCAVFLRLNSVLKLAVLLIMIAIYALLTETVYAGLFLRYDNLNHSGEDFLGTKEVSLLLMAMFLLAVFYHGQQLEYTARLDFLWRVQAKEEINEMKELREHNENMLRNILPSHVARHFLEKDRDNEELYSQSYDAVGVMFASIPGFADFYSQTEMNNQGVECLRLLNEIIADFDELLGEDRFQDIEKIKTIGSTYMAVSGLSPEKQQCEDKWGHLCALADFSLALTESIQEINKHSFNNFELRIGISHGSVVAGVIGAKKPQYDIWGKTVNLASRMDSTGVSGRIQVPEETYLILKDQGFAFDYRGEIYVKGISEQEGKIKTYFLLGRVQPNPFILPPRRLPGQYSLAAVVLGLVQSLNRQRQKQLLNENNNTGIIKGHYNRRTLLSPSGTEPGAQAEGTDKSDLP

Adenylate cyclase type 1 [7] = target: T1, Adenylate cyclase type 1; assay: Inhibition of human AC1 expressed in HEK293 AC3/AC6 deficit cells assessed as decrease in forskolin-stimulated cAMP accumulation preincubated for 30 mins followed by forskolin stimulation and measured after 1 hr by fluorescence assay; assay type: cell-based
Summary of the method: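 HEK cells lacking AC3/AC6 were transiently transfected with AC1. Cells were incubated with test compounds in the presence of forskolin at 3, 10 or 30 µM, and cAMP accumulation was measured.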
Target sequence in this assay (Q08828 whole entry, looked up): as the sequence (Q08828 whole entry) above

Adenylate cyclase type 1 [8] = target: T1, Adenylate cyclase type 1; assay: Inhibition of human AC1 expressed in HEK293 cells assessed as decrease in A23187-stimulated cAMP accumulation at 30 uM preincubated for 30 mins followed by A23187 stimulation and measured after 1 hr by fluorescence assay relative to control; assay type: cell-based; summary of the method: as §4
Target sequence in this assay (Q08828 whole entry, looked up): as the sequence (Q08828 whole entry) above

[9] = target: Adenylate cyclase type 2 (Homo sapiens) (UniProt Q08462); assay: Inhibition of human AC2 expressed in HEK293 cells assessed as PMA-stimulated cAMP accumulation at 30 uM preincubated for 30 mins followed by PMA stimulation and measured after 1 hr by fluorescence assay relative to control; assay type: cell-based; parameters: scale not given: the % may be the effect or the level left
Sequence of Adenylate cyclase type 2 (Homo sapiens) (Q08462 whole entry): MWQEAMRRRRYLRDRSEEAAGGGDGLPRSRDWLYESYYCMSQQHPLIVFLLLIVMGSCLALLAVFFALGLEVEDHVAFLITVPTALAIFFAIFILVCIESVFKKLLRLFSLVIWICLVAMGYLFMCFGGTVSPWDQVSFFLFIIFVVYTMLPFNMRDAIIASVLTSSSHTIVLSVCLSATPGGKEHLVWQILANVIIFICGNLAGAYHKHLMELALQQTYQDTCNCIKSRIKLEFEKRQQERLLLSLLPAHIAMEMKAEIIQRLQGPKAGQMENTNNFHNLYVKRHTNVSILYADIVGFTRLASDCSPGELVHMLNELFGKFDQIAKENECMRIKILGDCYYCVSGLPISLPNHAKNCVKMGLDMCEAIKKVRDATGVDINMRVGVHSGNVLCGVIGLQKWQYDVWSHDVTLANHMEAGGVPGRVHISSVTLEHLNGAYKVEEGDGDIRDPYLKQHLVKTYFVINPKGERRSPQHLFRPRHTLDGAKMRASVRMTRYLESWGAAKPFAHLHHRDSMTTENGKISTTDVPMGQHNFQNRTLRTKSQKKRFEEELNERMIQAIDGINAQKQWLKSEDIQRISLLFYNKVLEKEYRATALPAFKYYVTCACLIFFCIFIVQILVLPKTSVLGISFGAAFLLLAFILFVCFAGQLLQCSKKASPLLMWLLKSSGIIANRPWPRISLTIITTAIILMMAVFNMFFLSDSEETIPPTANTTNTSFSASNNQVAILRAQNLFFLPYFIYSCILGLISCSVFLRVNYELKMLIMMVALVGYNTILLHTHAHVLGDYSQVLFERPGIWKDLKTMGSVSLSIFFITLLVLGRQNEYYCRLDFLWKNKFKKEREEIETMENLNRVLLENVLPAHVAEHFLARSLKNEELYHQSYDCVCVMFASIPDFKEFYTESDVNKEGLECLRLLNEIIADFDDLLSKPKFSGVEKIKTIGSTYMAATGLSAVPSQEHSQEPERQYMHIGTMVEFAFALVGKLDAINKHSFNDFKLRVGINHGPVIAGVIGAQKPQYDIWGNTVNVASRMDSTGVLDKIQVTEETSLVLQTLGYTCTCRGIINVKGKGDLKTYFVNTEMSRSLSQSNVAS
Summary of the method: (§5)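 Group 2 AC2 (PKC-stimulated) or group 3 AC (forskolin-stimulated) cells were exposed to a single 30 µM dose (n = 3). cAMP activity was normalized to DMSO controls set as 100%.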

[10] = target: Adenylate cyclase type 5 (Homo sapiens) (UniProt O95622); assay: Inhibition of human AC5 expressed in HEK293 cells assessed as forskolin-stimulated cAMP accumulation at 30 uM preincubated for 30 mins followed by forskolin stimulation and measured after 1 hr by fluorescence assay relative to control; assay type: cell-based; parameters: scale not given: the % may be the effect or the level left; summary of the method: as §5
Sequence of Adenylate cyclase type 5 (Homo sapiens) (O95622 whole entry, looked up): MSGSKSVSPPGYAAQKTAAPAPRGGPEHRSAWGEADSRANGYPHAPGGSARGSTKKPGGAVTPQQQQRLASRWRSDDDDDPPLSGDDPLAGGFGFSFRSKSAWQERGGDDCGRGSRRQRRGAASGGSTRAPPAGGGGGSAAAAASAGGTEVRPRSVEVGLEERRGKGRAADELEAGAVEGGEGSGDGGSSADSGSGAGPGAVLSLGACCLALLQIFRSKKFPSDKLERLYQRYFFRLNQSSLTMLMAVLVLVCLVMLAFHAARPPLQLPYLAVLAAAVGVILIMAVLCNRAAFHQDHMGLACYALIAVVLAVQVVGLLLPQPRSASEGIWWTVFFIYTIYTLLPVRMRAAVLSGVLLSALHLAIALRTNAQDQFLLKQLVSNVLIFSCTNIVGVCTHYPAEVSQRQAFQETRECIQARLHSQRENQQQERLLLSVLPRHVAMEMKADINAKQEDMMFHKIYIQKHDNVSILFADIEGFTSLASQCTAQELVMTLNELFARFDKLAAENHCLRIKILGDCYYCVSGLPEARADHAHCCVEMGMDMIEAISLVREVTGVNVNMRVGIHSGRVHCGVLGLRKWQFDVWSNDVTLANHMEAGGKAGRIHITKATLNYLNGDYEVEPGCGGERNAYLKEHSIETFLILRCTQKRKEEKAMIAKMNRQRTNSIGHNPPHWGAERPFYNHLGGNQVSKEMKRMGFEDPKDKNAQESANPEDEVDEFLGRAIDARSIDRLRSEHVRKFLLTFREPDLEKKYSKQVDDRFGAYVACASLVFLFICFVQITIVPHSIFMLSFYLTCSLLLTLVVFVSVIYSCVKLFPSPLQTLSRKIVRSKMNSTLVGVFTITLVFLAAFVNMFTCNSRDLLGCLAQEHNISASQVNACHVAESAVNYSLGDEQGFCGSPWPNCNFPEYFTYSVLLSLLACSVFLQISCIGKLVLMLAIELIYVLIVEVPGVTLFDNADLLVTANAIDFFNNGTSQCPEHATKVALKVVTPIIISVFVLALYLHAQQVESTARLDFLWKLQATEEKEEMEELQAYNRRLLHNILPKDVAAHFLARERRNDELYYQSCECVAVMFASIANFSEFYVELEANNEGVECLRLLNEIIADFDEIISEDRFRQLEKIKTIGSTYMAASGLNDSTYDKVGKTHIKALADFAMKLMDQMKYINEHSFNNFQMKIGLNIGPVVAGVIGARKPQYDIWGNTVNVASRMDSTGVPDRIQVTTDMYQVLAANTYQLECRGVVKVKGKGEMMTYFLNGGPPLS

Question: With `Cc1cc(C(=O)Nc2nnc(-c3ccc(F)cc3)o2)cc(C(F)(F)F)c1` as the molecule, how does the viability at 1 h, 30 µM [1] read?
Answer: 102%

Question: And the Activity (Mus musculus [2])?
Answer: inactive

Question: And the Activity (Mus musculus [3])?
Answer: Non-Toxic

Question: What about the Ratio IC50 (Homo sapiens) of the same molecule?
Answer: 2.9

Question: What about the Activity (Mus musculus [4]) of the same molecule?
Answer: Active

Question: With `O=c1cc(C(Cl)(Cl)Cl)oc2ccc(Cl)cc12` as the molecule, how does the IC50 (Adenylate cyclase type 1 [5]) read?
Answer: 2300 nM

Question: For `O=C(Nc1nnc(-c2ccccc2)o1)c1cccc(C(F)(F)F)c1`, which Activity (HEK293) is on record?
Answer: 78%

Question: And the IC50 (Adenylate cyclase type 1 [6])?
Answer: 13 µM

Question: And the Ratio IC50 (Homo sapiens)?
Answer: > 2.3

Question: What about the inhibition (Adenylate cyclase type 8) of the same molecule?
Answer: 23%

Question: For `Nc1ncnc2c1NCN2C1CCCO1` (stereo unspecified), which inhibition (Adenylate cyclase type 1 [7]) is on record?
Answer: Dose-dependent effect

Question: For `O=C(Nc1nnc(-c2ccco2)o1)c1ccccc1`, which Activity (HEK293) is on record?
Answer: 73%

Question: And the inhibition (Adenylate cyclase type 1 [8])?
Answer: 20%

Question: What about the inhibition (Adenylate cyclase type 8) of the same molecule?
Answer: 28%

Question: With `O=C(Nc1nnc(-c2ccc(F)cc2)o1)c1cccc(-c2ccccc2)c1` as the molecule, how does the Activity (HEK293) read?
Answer: 71%

Question: And the Ratio IC50 (Homo sapiens)?
Answer: 3

Question: For `O=C(Nc1nnc(-c2ccc3c(c2)CCCC3)o1)c1cccc(C(F)(F)F)c1`, which inhibition (Adenylate cyclase type 1 [7]) is on record?
Answer: Dose-dependent effect

Question: What about the viability at 1 h, 30 µM [1] of the same molecule?
Answer: 107 to 125%

Question: And the Activity [9]?
Answer: 449%

Question: And the Activity [10]?
Answer: 189%

Question: And the Ratio IC50 (Homo sapiens)?
Answer: 4.9 to 9
